The record followed here is ChEMBL document CHEMBL4725242, “Discovery of GS-9688 (Selgantolimod) as a Potent and Selective Oral Toll-Like Receptor 8 Agonist for the Treatment of Chronic Hepatitis B” (J Med Chem, 2020).

One data set concerns the target T1, Toll-like receptor 7 (Homo sapiens, UniProt Q9NYK1).
T1 sequence (Q9NYK1 whole entry): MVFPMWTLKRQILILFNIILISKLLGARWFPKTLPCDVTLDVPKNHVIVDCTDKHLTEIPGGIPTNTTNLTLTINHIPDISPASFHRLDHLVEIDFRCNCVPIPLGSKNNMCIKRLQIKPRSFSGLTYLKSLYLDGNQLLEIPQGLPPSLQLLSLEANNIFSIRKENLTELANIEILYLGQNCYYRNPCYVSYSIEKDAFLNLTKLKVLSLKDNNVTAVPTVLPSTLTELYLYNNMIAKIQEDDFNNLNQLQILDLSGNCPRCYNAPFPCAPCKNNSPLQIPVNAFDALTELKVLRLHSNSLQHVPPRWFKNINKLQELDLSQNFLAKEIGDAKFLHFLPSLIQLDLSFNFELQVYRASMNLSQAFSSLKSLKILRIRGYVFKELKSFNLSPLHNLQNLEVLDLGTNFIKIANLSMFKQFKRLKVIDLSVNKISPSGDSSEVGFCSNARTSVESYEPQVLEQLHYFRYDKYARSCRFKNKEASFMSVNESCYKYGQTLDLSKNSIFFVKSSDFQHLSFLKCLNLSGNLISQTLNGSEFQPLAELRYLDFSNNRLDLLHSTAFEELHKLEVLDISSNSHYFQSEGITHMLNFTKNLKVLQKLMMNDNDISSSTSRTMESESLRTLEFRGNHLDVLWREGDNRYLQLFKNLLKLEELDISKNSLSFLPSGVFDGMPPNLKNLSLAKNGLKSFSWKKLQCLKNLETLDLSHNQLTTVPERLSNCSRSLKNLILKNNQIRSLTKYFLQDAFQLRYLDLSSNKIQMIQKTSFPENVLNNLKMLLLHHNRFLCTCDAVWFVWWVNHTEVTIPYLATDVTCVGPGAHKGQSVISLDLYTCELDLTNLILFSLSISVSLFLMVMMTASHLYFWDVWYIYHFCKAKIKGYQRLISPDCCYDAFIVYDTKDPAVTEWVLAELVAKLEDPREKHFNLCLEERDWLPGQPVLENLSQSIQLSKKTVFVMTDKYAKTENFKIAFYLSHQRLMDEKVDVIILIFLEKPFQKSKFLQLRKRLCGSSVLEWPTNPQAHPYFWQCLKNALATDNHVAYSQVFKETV
Kind of data set: Agonist activity at TLR7 in human cryopreserved PBMC assessed as induction of IFNalpha production measured after 24 hrs. In outline: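 Cryopreserved healthy-donor human PBMC, recovered 2 h at 37°C/5% CO2, then 100k cells/well in RPMI/10% FBS exposed 24 h at 37°C to a 10-point half-log dilution series (0.5% final DMSO). Supernatant IFNα-2a quantified by MSD electrochemiluminescence immunoassay. For the ratio, divided by the IL-12p40 EC50 from the same PBMC screen.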

The next data set deals with T2, Toll-like receptor 8 (Homo sapiens, UniProt Q9NR97).
T2 sequence (Q9NR97 whole entry): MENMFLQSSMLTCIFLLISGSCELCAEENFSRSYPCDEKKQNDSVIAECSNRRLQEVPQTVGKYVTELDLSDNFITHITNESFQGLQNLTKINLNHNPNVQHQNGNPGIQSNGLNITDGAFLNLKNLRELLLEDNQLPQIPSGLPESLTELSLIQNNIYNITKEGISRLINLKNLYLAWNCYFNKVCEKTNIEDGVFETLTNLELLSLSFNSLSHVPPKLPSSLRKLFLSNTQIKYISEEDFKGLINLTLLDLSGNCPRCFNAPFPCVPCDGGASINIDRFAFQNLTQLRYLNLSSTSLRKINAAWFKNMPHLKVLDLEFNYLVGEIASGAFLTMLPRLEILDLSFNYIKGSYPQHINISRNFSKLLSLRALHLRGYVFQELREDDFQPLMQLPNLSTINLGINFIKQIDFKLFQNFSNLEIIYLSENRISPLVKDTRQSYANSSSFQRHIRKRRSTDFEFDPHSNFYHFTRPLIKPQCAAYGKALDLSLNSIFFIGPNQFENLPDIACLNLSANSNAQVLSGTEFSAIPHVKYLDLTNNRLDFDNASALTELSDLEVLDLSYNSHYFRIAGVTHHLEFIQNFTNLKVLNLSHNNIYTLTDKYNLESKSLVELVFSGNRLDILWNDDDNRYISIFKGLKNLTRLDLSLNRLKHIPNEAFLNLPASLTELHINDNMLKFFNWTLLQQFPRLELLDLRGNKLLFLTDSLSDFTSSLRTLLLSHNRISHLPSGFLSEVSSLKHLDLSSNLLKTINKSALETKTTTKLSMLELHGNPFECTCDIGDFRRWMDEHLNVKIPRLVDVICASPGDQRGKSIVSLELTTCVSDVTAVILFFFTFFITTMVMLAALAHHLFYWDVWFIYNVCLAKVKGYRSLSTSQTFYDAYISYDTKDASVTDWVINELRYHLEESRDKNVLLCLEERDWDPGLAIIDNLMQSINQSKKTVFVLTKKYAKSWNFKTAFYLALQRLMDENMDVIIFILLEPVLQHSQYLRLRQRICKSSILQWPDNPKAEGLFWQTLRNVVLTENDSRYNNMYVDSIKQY
Kind of data set: Agonist activity at TLR8 in human cryopreserved PBMC assessed as induction of IL-12p40 production measured after 24 hrs.

A short description of data set [1]: Cytotoxicity against human MT4 cells assessed as reduction in cell viability measured after 4 to 5 days by celltiter-glo assay. Format: cell-based. As to conditions: time 4-5 day. (Cellular ATP, detected with luciferase, serves as a proxy for viable cell number.)
Data set [2] can be described thus: Selectivity index, ratio of CC50 for human MT4 cells to EC50 for TLR8 in human cryopreserved PBMC assessed as induction of IL-12p40 production.
Data set [3] is described as follows: Dissociation constant, pKa of the compound. Format: physicochemical.

Bounds are passed on as bounds.

What is called EC50 is the concentration needed to bring the measured effect to its halfway point. For `CCCCC[C@H](CO)Nc1nc(N)nc2cccnc12`, the values for the EC50 at Toll-like receptor 7 and at Toll-like receptor 8 were above 20 µM and 3.33 µM, respectively.

As for `CCCN(CCC)C(=O)C1=Cc2ccc(-c3ccc(C(=O)N4CCCC4)cc3)cc2N=C(N)C1` [MOTOLIMOD], the values for the EC50 at Toll-like receptor 7 and on Toll-like receptor 8 were above 30 µM and 1.3 µM, respectively.

As to `CCCC[C@H](CN)Nc1nc(N)nc2cccnc12`, the results for the EC50 at Toll-like receptor 7 and on Toll-like receptor 8 were above 50 µM and 25 µM, respectively.

The CC50 is the concentration giving 50% cytotoxicity. For `CCCC[C@](C)(CO[C@@H]1O[C@H](C(=O)O)[C@@H](O)[C@H](O)[C@H]1O)Nc1nc(N)nc2cc(F)cnc12`, the EC50 at Toll-like receptor 7 and on Toll-like receptor 8 was above 50 µM in each case. The CC50 in data set [1] is above 50 µM.

As to `CCCC[C@@](C)(Nc1nc(N)nc2cc(F)cnc12)C(=O)O`, the EC50 on Toll-like receptor 7 and on Toll-like receptor 8 was above 50 µM in each case. In data set [1], the CC50 is above 50 µM.

With `CCC[C@H](CO)Nc1nc(N)nc2cccnc12`, the concentration giving a half-maximal response (EC50) was above 50 µM on Toll-like receptor 7 and 19 µM on Toll-like receptor 8.

In the case of `CCCCC[C@](C)(CO)Nc1nc(N)nc2cccnc12`, in data set [2], the “Ratio CC50/EC50” value came to 29. In addition, the EC50 at Toll-like receptor 7 turned out to be 20 µM; at Toll-like receptor 8 it was 0.58 µM. In data set [1], the CC50 amounted to 17 µM.

As for `CCCCCC[C@](C)(CO)Nc1nc(N)nc2cccnc12`, the “Ratio CC50/EC50” value in data set [2] was 0.4. Also, the EC50 on Toll-like receptor 7 was above 50 µM; at Toll-like receptor 8, 10 µM. In addition, the CC50 in data set [1] worked out at 3.6 µM.

Turning to `CCCC[C@@H](Nc1nc(N)nc2cccnc12)C(=O)NC`, the EC50 on Toll-like receptor 7 and at Toll-like receptor 8 was above 50 µM in each case.

Usually pKa stands for the pH at which an ionisable group is half protonated. A high value points to a weaker acid or stronger base. On to `CCCC[C@H](CO)Nc1nc(N)nc2ccccc12`, for which the EC50 is above 50 µM on Toll-like receptor 7 and 1.84 µM at Toll-like receptor 8. Moreover, the pKa in data set [3] is 8.2.

For the compound `CCCC(C)Nc1nc(N)nc2cccnc12` (stereo not drawn), the values for the EC50 at Toll-like receptor 7 and at Toll-like receptor 8 were 5.1 µM and 3.1 µM, respectively.

For `CCCC[C@@H](CO)Nc1cc(N)nc2ccccc12`, the 50% effective concentration (EC50) at Toll-like receptor 7 and on Toll-like receptor 8 was above 50 µM throughout.

Regarding `CCCCNc1nc(N)nc2cccnc12`, the EC50 on Toll-like receptor 7 came out at 2.2 µM; at Toll-like receptor 8, 1.9 µM.

As for `CCCC[C@@H](CO)Nc1nc(N)nc2ccccc12`, the figures for the EC50 at Toll-like receptor 7 and on Toll-like receptor 8 were 0.57 µM and 0.71 µM, respectively.

Regarding `CCC[C@](C)(CO)Nc1nc(N)nc2cccnc12`, the “Ratio CC50/EC50” value in data set [2] is on record as above 21. For the same compound, the EC50 on Toll-like receptor 7 is above 50 µM; at Toll-like receptor 8 it was 2.4 µM. In data set [1], the CC50 was above 50 µM.

For the compound `CCC[C@@H](CO)Nc1nc(N)nc2cccnc12`, the half-maximal effective concentration (EC50) on Toll-like receptor 7 is 2 µM; on Toll-like receptor 8 it was 0.43 µM.

Regarding `CCCC[C@H](CO)Nc1cc(N)nc2ccccc12`, the EC50 on Toll-like receptor 7 and on Toll-like receptor 8 was above 50 µM each time.

Consider `CCCC[C@H](CO)Nc1nc(N)nc2cccnc12`, for which the “Ratio CC50/EC50” value in data set [2] was found to be 10. For the same compound, the EC50 was above 50 µM at Toll-like receptor 7 and 0.79 µM on Toll-like receptor 8. In addition, the CC50 in data set [1] was 7.8 µM. In data set [3], this compound yielded a pKa of 6.8.

Take `CCCC[C@@H](CO)Nc1nc(N)nc2cccnc12`: the EC50 at Toll-like receptor 7 was found to be 0.91 µM; on Toll-like receptor 8 it was 0.42 µM.

Consider `CCCC[C@H](CCO)Nc1nc(N)nc2cccnc12`, for which the EC50 on Toll-like receptor 7 is above 50 µM; on Toll-like receptor 8, 4.3 µM.

For `CCCC[C@@H](Nc1nc(N)nc2cccnc12)C(N)=O`, the values for the EC50 on Toll-like receptor 7 and at Toll-like receptor 8 were above 50 µM and 36 µM, respectively.

In the case of `C[C@](CO)(CCCCO)Nc1nc(N)nc2cc(F)cnc12`, the half-maximal effective concentration (EC50) at Toll-like receptor 7 and at Toll-like receptor 8 was above 50 µM throughout. In addition, the CC50 in data set [1] is above 50 µM.

Regarding `CCCC[C@@](C)(CO)Nc1nc(N)nc2cc(F)cnc12`, the “Ratio CC50/EC50” value in data set [2] amounted to 0.2. Moreover, the EC50 at Toll-like receptor 7 is above 50 µM; at Toll-like receptor 8, 3.3 µM. In data set [1], the CC50 amounted to 0.79 µM.

For `CCCC[C@@H](Nc1nc(N)nc2cccnc12)C(=O)O`, the EC50 on Toll-like receptor 7 and on Toll-like receptor 8 was above 50 µM each time.

Regarding `CCCCOc1nc(N)nc2cccnc12`, the EC50 at Toll-like receptor 7 and on Toll-like receptor 8 was above 50 µM each time.

With `CCCCC(CO)(CCCC)Nc1nc(N)nc2cccnc12`, the EC50 at Toll-like receptor 7 and at Toll-like receptor 8 was above 50 µM each time. The CC50 in data set [1] was determined as 38 µM.
